The source of these data is ChEMBL document CHEMBL1143326, “Single-step high-yield radiosynthesis and evaluation of a sensitive 18F-labeled ligand for imaging brain peripheral benzodiazepine receptors with PET” (J Med Chem, 2009).

Series [1] relates to Brain. Description: Drug level in rat brain assessed generation of polar radiometabolites as at 74.6 uCi, iv after 30 mins. Particulars: in vivo, 0.5 h. The class given is ADME, organism-based.
For series [2], the system named is Plasma. The experiment in a line: Drug level in rat plasma assessed generation of polar radiometabolites as at 74.6 uCi, iv after 30 mins. It counts as ADME, organism-based. The settings on record: in vivo, 0.5 h.
Series [3] deals with Brain. The experiment in a line: Drug level in rat brain assessed as standard uptake value at 74.6 uCi, iv after 30 mins. The class given is ADME, organism-based. The settings on record: in vivo, 0.5 h.
Series [4] deals with Blood. Description: Drug level in rat blood assessed as standard uptake value at 74.6 uCi, iv after 30 mins. Particulars: in vivo, 0.5 h. It counts as ADME, organism-based.
Series [5] has as its system Plasma. The experiment in a line: Drug level in rat plasma assessed as standard uptake value at 74.6 uCi, iv after 30 mins. Particulars: in vivo, 0.5 h. The class given is ADME, organism-based.
Series [6] deals with Brain. The experiment in a line: Stability in rat brain assessed as conversion into polar radiometabolites at 10 uCi after 30 mins. It counts as ADME, tissue-based. Particulars: 0.5 h. In a few lines: (§1)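 Radioligand incubated for 30 min with rat brain homogenate or rat whole blood; conversion to polar species eluting at the solvent front measured by reverse-phase radio-HPLC.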

The nature of series [7]: Stability in rat whole blood assessed as conversion into polar radiometabolites at 10 uCi after 30 mins. It counts as ADME, tissue-based. The settings on record: 0.5 h. In a few lines:
as §1

A short description of series [8]: Distribution coefficient, log D at pH 7.4. The class given is physicochemical. Particulars: octanol/water. In a few lines:
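Radioligand partitioned between n-octanol and sodium phosphate buffer (0.15 M, pH 7.4); LogD taken as log of the distribution coefficient; n = 6.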

Series [9] deals with Translocator protein (Rattus norvegicus, UniProt P16257). The experiment in a line: Displacement of [3H]PK11195 from rat PBR receptor. On the technique in general: In a radioligand displacement assay an active substance lowers the binding of a labelled ligand.
Sequence of Translocator protein (Rattus norvegicus, UniProt P16257) (P16257 whole entry, looked up): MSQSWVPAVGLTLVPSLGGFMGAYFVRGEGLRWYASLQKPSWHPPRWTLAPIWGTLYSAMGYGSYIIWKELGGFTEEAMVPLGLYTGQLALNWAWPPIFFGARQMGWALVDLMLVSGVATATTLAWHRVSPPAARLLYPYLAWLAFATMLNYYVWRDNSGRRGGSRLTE
The nature of series [10]: Displacement of [3H]PK11195 from monkey PBR receptor. More on the design: species or system Macaca mulatta.
Series [11] concerns the target Translocator protein (Homo sapiens, UniProt P30536). Description: Displacement of [3H]PK11195 from human PBR receptor. The procedure, abridged:
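Competition binding against [3H]PK 11195 in human brain tissue (mitochondrial fraction of brain homogenate). The tissue came from the NIMH Clinical Brain Disorders Branch. Affinity is expressed as Ki.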

Series [12] relates to Plasma. The experiment in a line: Stability in rat plasma assessed as drug recovery into acetonitrile analytes at 3.78 ug/kg, iv. Particulars: 0.00378 mg/kg.
The subject of series [13] is Brain. Description: Stability in rat brain assessed as drug recovery into acetonitrile analytes at 3.78 ug/kg, iv. Particulars: in vivo, 0.00378 mg/kg. The class given is ADME, organism-based.
The nature of series [14]: Drug level in rat brain assessed as unchanged drug level at >1.39 Ci/umol, iv after 60 mins. The class given is ADME, organism-based. The settings on record: read-out: Drug uptake.
Series [15] deals with Plasma. The experiment in a line: Drug level in rat plasma assessed as unchanged drug level at >1.39 Ci/umol, iv after 60 mins. It counts as ADME, organism-based. The settings on record: in vivo, 1 h.
Series [16] can be described thus: Drug level in rat urine assessed as unchanged drug level at >1.39 Ci/umol, iv after 60 mins. It counts as ADME, organism-based. The settings on record: in vivo, 1 h.
Series [17] in a line: Drug level in rat plasma assessed as drug recovery into acetonitrile analytes at >1.39 Ci/umol, iv after 60 mins. The class given is ADME, organism-based. The settings on record: read-out: Drug uptake.
The nature of series [18]: Drug level in rat brain assessed as drug recovery into acetonitrile analytes at >1.39 Ci/umol, iv after 60 mins. The class given is ADME, organism-based. The settings on record: read-out: Drug uptake.
Series [19] is described as follows: Drug level in rat urine assessed as drug recovery into acetonitrile analytes at >1.39 Ci/umol, iv after 60 mins. The class given is ADME, organism-based. The settings on record: read-out: Drug uptake.
A short description of series [20]: Stability in sodium phosphate buffer at pH 7.4 after 2 hrs by HPLC. The class given is physicochemical. The settings on record: pH 7.4, 2 h. In a few lines:
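Radioligand held in sodium phosphate buffer (0.15 M, pH 7.4) for 2 h at room temperature; analysed by HPLC.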

The subject of series [21] is Plasma. Description: Fraction unbound in human plasma. It counts as ADME, cell-free. The procedure, abridged: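 Radioligand added to pooled human plasma and ultrafiltered at 5000g through Centrifree units; all filter-unit components counted for radioactivity to give the free fraction; n = 3.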
The subject of series [22] is Blood. The experiment in a line: Drug level in monkey blood assessed as drug distribution in cellular compartment. The class given is ADME, tissue-based, Macaca mulatta. The settings on record: rhesus monkey. The procedure, abridged:
(§2)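 Radioligand incubated in vitro with monkey whole blood, then centrifuged; radioactivity counted in the plasma and cell fractions; n = 4.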

Series [23] concerns Plasma. The experiment in a line: Drug distribution in monkey plasma. The class given is ADME, cell-free, Macaca mulatta. The settings on record: rhesus monkey. In a few lines:
as §2

The subject of series [24] is Brain. The experiment in a line: Drug level in rhesus monkey brain assessed as standard uptake value in choroid plexus of fourth ventricle at 2.76 to 5.8 mCi, iv. It counts as ADME, organism-based, Macaca mulatta. The settings on record: in vivo. The procedure, abridged: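 Male rhesus monkeys (11–15 kg) anaesthetised with ketamine, then 1.6% isoflurane. Bolus i.v. radioligand (2.76–5.80 mCi; 0.068–0.276 μg/kg) given; PET for up to 300 min, co-registered with T1 MRI. Regional radioactivity expressed as %SUV; n = 4.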

Series [25] can be described thus: Stability in rhesus monkey whole blood assessed as unchanged drug level after 45 mins by HPLC. It counts as ADME, tissue-based, Macaca mulatta. Particulars: read-out: Stability. In a few lines:
(§3)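 Radioligand incubated for at least 45 min at room temperature in monkey whole blood or plasma. Sample mixed with acetonitrile and centrifuged; supernatant analysed by reverse-phase radio-HPLC.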

A short description of series [26]: Stability in rhesus monkey plasma assessed as unchanged drug level after 45 mins by HPLC. The class given is ADME, cell-free, Macaca mulatta. The settings on record: read-out: Stability. The procedure, abridged:
as §3

A short description of series [27]: Stability in rat brain assessed as unchanged drug level at 2 uCi upto 60 mins. Particulars: read-out: Stability. The class given is ADME, tissue-based.
Series [28] in a line: Stability in rat plasma assessed as drug recovery at 1.36 Ci/umol, iv after 30 mins. The settings on record: read-out: Stability. It counts as ADME, organism-based. In a few lines:
(§4)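 Isoflurane-anaesthetised rat at 37 °C given no-carrier-added radioligand i.v. (mass dose 0.85 μg/kg); sacrifice at 30 min. Plasma and brain homogenate (saline plus acetonitrile) extracted into acetonitrile; supernatants analysed by reverse-phase radio-HPLC (C18, MeOH/H2O/Et3N 75:25:0.1); recovery of radioactivity and parent fraction measured.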

A short description of series [29]: Stability in rat brain assessed as drug recovery at 1.36 Ci/umol, iv after 30 mins. It counts as ADME, organism-based. Particulars: read-out: Stability. The procedure, abridged: as §4
Series [30] can be described thus: Stability in rat plasma at 3.78 ug/kg, iv after 7.3 mins. It counts as ADME, organism-based. The settings on record: 0.00378 mg/kg, read-out: Stability.
Series [31] in a line: Stability in rat plasma at 3.78 ug/kg, iv after 10.9 mins. The class given is ADME, organism-based. The settings on record: 0.00378 mg/kg, read-out: Stability.
A short description of series [32]: Stability in rat plasma at 3.78 ug/kg, iv after 94.3 mins. Particulars: 0.00378 mg/kg, read-out: Stability. It counts as ADME, organism-based.
A short description of series [33]: Stability in rat brain at 3.78 ug/kg, iv after 95 mins. The class given is ADME, organism-based. The settings on record: 0.00378 mg/kg, read-out: Stability.

Sequence of Translocator protein (Homo sapiens, UniProt P30536) (P30536 whole entry): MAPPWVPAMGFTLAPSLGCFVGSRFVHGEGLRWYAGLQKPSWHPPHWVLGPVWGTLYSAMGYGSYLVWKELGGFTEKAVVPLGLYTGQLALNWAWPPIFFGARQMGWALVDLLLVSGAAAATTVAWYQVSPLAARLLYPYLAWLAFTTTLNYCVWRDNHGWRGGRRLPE

For `O=C(C[18F])Nc1ccccc1Oc1ccccc1`, the Activity in the series with Brain [1] and in the series on Plasma [2] was above 99% each time. The Drug uptake with Brain [3] worked out at 120%; in the series with Blood [4], 196%; in the series on Plasma [5] it was 226%. The Stability (in the series on Brain [6]; in [7]) was above 99.9% in each case.

As for `COc1ccc(OC)c(CN(C(=O)CF)c2ccccc2Oc2ccccc2)c1`, the logD (usually the decadic logarithm of the distribution of all forms, ionised or not, between an organic phase and buffer at a given pH) in series [8] is recorded as 4.05. For the same compound, the Ki (usually a measure of affinity in units of concentration, obtained from inhibition or displacement) on Translocator protein [9] came out at 0.18 nM; in series [10] it was 0.318 nM; on Translocator protein [11], 0.997 nM.

Consider `COc1ccc(OC)c(CN(C(=O)C[18F])c2ccccc2Oc2ccccc2)c1`, for which the Stability with Plasma [12] was 93%; in the series on Brain [13] it was 81.8%; in [20], “Stable”. Besides, the remaining at 1 h in [14] is 32.6%; in [27], above 99.2%. For the same compound, the Drug uptake in the series on Plasma [15] was determined as 14.2%; in series [16], 0.2%; in the series with Blood [22], 93.4%; in the series on Plasma [23] it was 6.6%. The recovery at 1 h in series [17] is 93.2%; in series [18] it was 91%; in [19], 80.3%. In the series with Plasma [21], this compound gave a Fu of 0.7%. For the same compound, the Activity in the series with Brain [24] was determined as 350%. In addition, the remaining at 0.75 h is 95.5% in series [25] and 97.2% in series [26]. Also, the remaining at 0.5 h in series [28] turned out to be 92.7%; in series [29] it was 85.1%. Moreover, the remaining at 0.121667 h in [30] was 44.6%. The remaining at 0.181667 h in series [31] worked out at 37.6%. Further, in series [32], the remaining at 1.57167 h is 5.7%. For the same compound, the remaining at 95 min in [33] worked out at 39.2%.

In the case of `COc1ccc(OC)c(CN(C(C)=O)c2cc(F)ccc2Oc2ccccc2)c1`, the values for the Ki on Translocator protein [9] and on Translocator protein [11] were 0.0726 nM and 0.242 nM, respectively.
